In ChEMBL document CHEMBL1212889, “Novel antifungal agents: triazolopyridines as inhibitors of beta-1,6-glucan synthesis” (Bioorg Med Chem, 2010):
In brackets after ≈: the same amount, converted by molar mass.

Key:
Nakaseomyces glabratus [1] = assay: Antimicrobial activity against Candida glabrata IFO 0622 by microdilution assay; format: functional
Procedure, shortened: (§1)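 CLSI broth microdilution, modified to incubate at 30 °C. MIC-0 is the lowest drug concentration giving an optically clear well. Table footnote: the endpoint was the lowest concentration producing a prominent reduction in turbidity. Drug range 0.004 to 128 µg/mL.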

Pichia kudriavzevii [2] = assay: Antimicrobial activity against Candida krusei TIMM 0269 by microdilution assay; format: functional; procedure, shortened: as §1
Liver microsomes = assay: Metabolic stability in human liver microsomes; format: ADME, Microsome
Procedure, shortened: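 Compound at 1 µM final with human liver microsomes (0.5 mg/mL protein) in sodium phosphate buffer pH 7.4, preincubated 20 min at 37 °C. NADPH started the reaction, and MeOH stopped it after 30 min. Samples were centrifuged at 4 °C, and parent loss was measured by LC/MS/MS.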

[3] = Solubility of the compound at pH 6.8; format: physicochemical; conditions: buffer
Procedure, shortened: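 Water solubility measured at pH 6.8.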

[4] = Octanol-phosphate buffered saline partition coefficient, log D of the compound at pH 6.8; format: physicochemical
Procedure, shortened: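 Shake partition between 1-octanol and phosphate-buffered saline at pH 6.8. Layers were separated by centrifugation at 3000 rpm for 10 min, and each layer was assayed by LC/MS on a C18 column with an ammonium acetate (pH 4.5)/acetic acid–acetonitrile gradient. Log D was computed from the partition coefficient.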

Candida tropicalis [5] = assay: Antimicrobial activity against Candida tropicalis TIMM 0313 by microdilution assay; format: functional; procedure, shortened: as §1
Candida albicans [6] = assay: Antimicrobial activity against Candida albicans ATCC 24433 by microdilution assay; format: functional; procedure, shortened: as §1
Saccharomyces cerevisiae [7] = assay: Antimicrobial activity against Saccharomyces cerevisiae AY14 by microdilution assay; format: functional; procedure, shortened: as §1
Saccharomyces cerevisiae [8] = assay: Antimicrobial activity against Saccharomyces cerevisiae AY14 using alamar blue stain by microdilution assay; format: functional
Procedure, shortened: (§2)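 Modified CLSI microdilution in RPMI 1640 with 0.165 M MOPS, plus alamar blue redox indicator. Inoculum was 1 × 10³ to 1 × 10⁴ cells/mL and incubation ran 18–72 h, both set per strain by growth speed, at 30 °C. OD570 was read and MIC-2 taken as the lowest concentration giving 50% absorbance reduction versus the drug-free control.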

Pichia kudriavzevii [9] = assay: Antimicrobial activity against Candida krusei ATCC 44507 using alamar blue stain by microdilution assay; format: functional; procedure, shortened: as §2
Nakaseomyces glabratus [10] = assay: Antimicrobial activity against Candida glabrata ATCC 48435 using alamar blue stain by microdilution assay; format: functional; procedure, shortened: as §2
Candida tropicalis [11] = assay: Antimicrobial activity against Candida tropicalis IAM 4965 using alamar blue stain by microdilution assay; format: functional; procedure, shortened: as §2
Candida albicans [12] = assay: Antimicrobial activity against Candida albicans ATCC 24433 using alamar blue stain by microdilution assay; format: functional; procedure, shortened: as §2

Compound	MIC (Nakaseomyces glabratus [1])	MIC (Pichia kudriavzevii [2])	Stability (Liver microsomes)	solubility [3]	logD [4]	MIC (Candida tropicalis [5])	MIC (Candida albicans [6])	MIC (Saccharomyces cerevisiae [7])	MIC (Saccharomyces cerevisiae [8])	MIC (Pichia kudriavzevii [9])	MIC (Nakaseomyces glabratus [10])	MIC (Candida tropicalis [11])	MIC (Candida albicans [12])
Cc1c(-c2ccccc2)c(N2CC[C@H](N(C)C)C2)n2c(nc3ccccc32)c1C#N	≤ 0.125 µg/mL	≤ 0.125 µg/mL	29%	5.3 µg/mL (≈ 13.4 µM)	3.1	0.5 µg/mL (≈ 1.26 µM)	> 128 µg/mL	≤ 0.125 µg/mL	–	–	–	–	–
CCCCc1c(C)c(C#N)c2nc3ccccc3n2c1N1CC[C@H](N(C)C)C1	≤ 0.125 µg/mL	0.5 µg/mL (≈ 1.33 µM)	57%	26 µg/mL (≈ 69.2 µM)	3.2	0.5 µg/mL (≈ 1.33 µM)	> 128 µg/mL	0.25 µg/mL (≈ 0.666 µM)	–	–	–	–	–
CCCCc1c(C)c(C#N)c2nc(C(C)(C)C)nn2c1N1CC[C@H](N(C)C)C1	32 µg/mL (≈ 83.6 µM)	> 128 µg/mL	11%	146 µg/mL (≈ 382 µM)	3.2	> 128 µg/mL	> 128 µg/mL	64 µg/mL (≈ 167 µM)	–	–	–	–	–
Cc1c(-c2ccccc2)c(N2CC[C@H](N(C)C)C2)n2nc(C(C)(C)C)nc2c1C#N	≤ 0.125 µg/mL	16 µg/mL (≈ 39.7 µM)	9%	16 µg/mL (≈ 39.7 µM)	3.1	2 µg/mL (≈ 4.97 µM)	> 128 µg/mL	≤ 0.125 µg/mL	0.063 µg/mL (≈ 0.157 µM)	> 4 µg/mL	0.063 µg/mL (≈ 0.157 µM)	0.25 µg/mL (≈ 0.621 µM)	> 4 µg/mL
Cc1nc2c(C#N)c(C)c(-c3ccccc3)c(N3CC[C@H](N(C)C)C3)n2n1	2 µg/mL (≈ 5.55 µM)	> 128 µg/mL	84%	376 µg/mL (≈ 1040 µM)	1.7	> 128 µg/mL	> 128 µg/mL	8 µg/mL (≈ 22.2 µM)	–	–	–	–	–
CCCCc1nc2c(C#N)c(C)c(-c3ccccc3)c(N3CC[C@H](N(C)C)C3)n2n1	1 µg/mL (≈ 2.48 µM)	> 64 µg/mL	5%	33 µg/mL (≈ 82 µM)	3.2	> 64 µg/mL	> 128 µg/mL	2 µg/mL (≈ 4.97 µM)	–	–	–	–	–
Cc1c(-c2ccccc2)c(N2CC[C@H](N(C)C)C2)n2nc(-c3ccccc3)nc2c1C#N	> 128 µg/mL	> 128 µg/mL	–	–	–	> 128 µg/mL	> 128 µg/mL	> 128 µg/mL	–	–	–	–	–
CCN(CC)CCNc1c(-c2ccccc2)c(C)c(C#N)c2nc(C(C)(C)C)nn12	0.5 µg/mL (≈ 1.24 µM)	> 128 µg/mL	10%	2 µg/mL (≈ 4.94 µM)	3.3	> 128 µg/mL	> 128 µg/mL	0.5 µg/mL (≈ 1.24 µM)	–	–	–	–	–
Cc1c(-c2ccccc2)c(N2CC[C@H](N(C)C)C2)n2nc(C3CC3)nc2c1C#N	–	–	48%	57 µg/mL (≈ 147 µM)	2.4	–	–	–	0.032 µg/mL (≈ 0.0828 µM)	> 4 µg/mL	0.063 µg/mL (≈ 0.163 µM)	1 µg/mL (≈ 2.59 µM)	> 4 µg/mL
CCc1nc2c(C#N)c(C)c(-c3ccccc3)c(N3CC[C@H](N(C)C)C3)n2n1	–	–	54%	228 µg/mL (≈ 609 µM)	2.1	–	–	–	0.063 µg/mL (≈ 0.168 µM)	> 4 µg/mL	0.125 µg/mL (≈ 0.334 µM)	1 µg/mL (≈ 2.67 µM)	> 4 µg/mL
Cc1c(-c2ccccc2)c(N2CC[C@H](N(C)C)C2)n2nc(C(C)(C)COCc3ccccc3)nc2c1C#N	–	–	9%	< 3 µg/mL	3.8	–	–	–	0.063 µg/mL (≈ 0.124 µM)	> 4 µg/mL	0.125 µg/mL (≈ 0.246 µM)	0.125 µg/mL (≈ 0.246 µM)	> 4 µg/mL
Cc1c(-c2ccccc2)c(N2CC[C@H](N(C)C)C2)n2nc(C(C)(C)CO)nc2c1C#N	–	–	64%	140 µg/mL (≈ 334 µM)	1.8	–	–	–	0.125 µg/mL (≈ 0.299 µM)	> 4 µg/mL	0.25 µg/mL (≈ 0.597 µM)	0.25 µg/mL (≈ 0.597 µM)	> 4 µg/mL
Cc1c(-c2ccccc2)c(N2CC[C@H](N(C)C)C2)n2cc(C(C)(C)C)nc2c1C#N	–	–	16%	27 µg/mL (≈ 67.2 µM)	3	–	–	–	0.125 µg/mL (≈ 0.311 µM)	4 µg/mL (≈ 9.96 µM)	0.25 µg/mL (≈ 0.623 µM)	4 µg/mL (≈ 9.96 µM)	4 µg/mL (≈ 9.96 µM)
Cc1cn2c(N3CC[C@H](N(C)C)C3)c(-c3ccccc3)c(C)c(C#N)c2n1	–	–	71%	356 µg/mL (≈ 990 µM)	1.9	–	–	–	1 µg/mL (≈ 2.78 µM)	> 4 µg/mL	0.5 µg/mL (≈ 1.39 µM)	> 4 µg/mL	> 4 µg/mL
Cc1c(-c2ccccc2)c(N2CC[C@H](N(C)C)C2)n2nc(C(C)(C)C)cc2c1C#N	–	–	12%	< 2 µg/mL	4.8	–	–	–	1 µg/mL (≈ 2.49 µM)	4 µg/mL (≈ 9.96 µM)	1 µg/mL (≈ 2.49 µM)	1 µg/mL (≈ 2.49 µM)	4 µg/mL (≈ 9.96 µM)
OC(Cn1cncn1)(Cn1cncn1)c1ccc(F)cc1F [FLUCONAZOLE]	2 µg/mL (≈ 6.53 µM)	16 µg/mL (≈ 52.2 µM)	96%	> 2000 µg/mL	–	0.25 µg/mL (≈ 0.816 µM)	0.25 µg/mL (≈ 0.816 µM)	4 µg/mL (≈ 13.1 µM)	–	–	–	–	–
